Measurements reported in the RNAGym collection of RNA variant scans (doi:10.1126/science.aae0568).
Variants at the floor of the assay were thinned out.

B1: tRNA (parent)
chain: GUUCCGUUGGCGUAAUGGUAACGCGUCUCCCUCCUAAGGAGAAGACUGCGGGUUCGAGUCCCGUACGGAACG

Variants of: B1
Assay: yeast fitness relative to wild type (ratio to wild type); higher = fitter; tRNA-Arg(CCU), competitive growth, 37 C, YPD
Summary of the method: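 The tRNA-Arg(CCU) gene variants were made by chemical synthesis with a 3% per-site mutation rate at 69 sites and inserted at the native genomic locus of Saccharomyces cerevisiae. After pooling, the strains were competed in YPD at 37°C for 24 hours in six parallel replicates. Gene amplicons from the start population and each end population were read by 100-nucleotide paired-end sequencing, and Darwinian fitness relative to wild type was taken from genotype frequency changes. Genotypes needed ≥ 100 starting reads, and estimates < 0.5 were set to 0.5.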

Variant | yeast fitness
GUUCCGUCGGCGUAAUGGUAACGCGUCUCCCUCCUAAGGAGAAGAGUGCGGGUUCGAGUCCCGUACAGAACG [U8C C46G G67A] | 0.674
GUUCCGUCGGCGUAAUGGUAACGCGUCUCCCUCCUAAGGAGAAGACUGCGGGUUCGAGUCGCGUACGGAACG [U8C C61G] | 0.678
GUUCCGUCGCCGUACUGGUAACGCGUCUCCCUCCUAAGGAGACGACUGCGGGUUCGAGUCCCGUACGGAACG [U8C G10C A15C A43C] | ≤ 0.5
GUUCCGUCAGCGUAAUGGUAACGCGUCUCCCUCCUAAGGAGGAGACUGCGGGUUCGAGUCCCGUACGGAACG [U8C G9A A42G] | 0.514
GUUCCGUCGGCGUAAUGGUAACGCGUCUCCCUCAUAAGGAGAAGACUGCGGGUUCGAGUCGCGUACGCAACG [U8C C34A C61G G68C] | ≤ 0.5
GUUCCGUCGGCGUAAUGGUAACGCGUCUCCCUUCUAAGGAGAAGACUGCGGGUUCGAGUCCCGUACGGAUCG [U8C C33U A70U] | ≤ 0.5
GUUCCGUCGGCAUAAUGGUAACGCGUCUCCCUCCUAAGGAGAAGUCUACGGGUUCGAGUCCCGUACGGAACG [U8C G12A A45U G48A] | ≤ 0.5
GUUCCGUCAGCGGAAUGGUAACGCGUCUCCCUCCUAAGGAGAAGACUGCGGGUUCGAGUCCUGUACGGAACG [U8C G9A U13G C62U] | ≤ 0.5
GUUCCGUCGACGUAAUGGUAACGCGUCUCCCUCCAAAGGAGAAGACUGCGGGUUCGAGUCCCGUACGGAACG [U8C G10A U35A] | ≤ 0.5
GUUCCGUCGGCGUAAUGGUAACGCGUCUCCCUCCUAAGGAGAAGAAUGCCGGUUCGAGUCCCGUACGGAACG [U8C C46A G50C] | 0.567
GUUCCGUCGGCGUAAUGGUAACGCGUCUCCCUCCUAAGGAGAAGACUGUGGGUUCGAGUCACGUACGGAACG [U8C C49U C61A] | ≤ 0.5
GUUCCGUCGCCGUAAUGGUAACGCGUCUCCCUCCUAAGGAGGGGACUGCGGGUUUGAGUCCCGUACGGAACG [U8C G10C A42G A43G C55U] | 0.724
GUUCCGUCCGCGUAAUGGUAACGCGUCUCCCUCCUAAGGAGAAGACUGUGGGUUCGAGUCCCGUACGGAACG [U8C G9C C49U] | ≤ 0.5
GUUCCGUCAGCGUAAUGGUCACGCGUCUCCCUCCUAAGGAGAAGACUGCGGGUUCGAGUCCCGUACGCAACG [U8C G9A A20C G68C] | 0.527
GUUCCGUCAGCGUAAUGGUAAUGCGUCUCACUCCUAAGGAGAAGACUGAGGGUUAGAGUCCUGUAUGGAACG [U8C G9A C22U C30A C49A C55A C62U C66U] | ≤ 0.5
GUUCCGUCGGCGUAAUGGUAACGCGUCUCCCUCCUAAGGAGAAGACUGCGGGUUAGAGUCCCGUACGGAACG [U8C C55A] | 0.739
GUUCCGUCGGCGUAAUGGUAACGCGUCUCCCUCCUAAGGAGAAGACUGAGGGUUCGAGUCCCGUACGCAACG [U8C C49A G68C] | ≤ 0.5
GUUCCGUCCGCGUAAUGGUAACGCGUCUCCCUCCUAUAAAGAAGACUGCGGGUUCGAGUCCCGUACGGAACG [U8C G9C A37U G38A G39A] | ≤ 0.5
GUUCCGUCGGCAUAAUGGUAACGCGUCUGCCUCCUAAGGAGAAGACCGCGGGUUCGAGUCCCGUACGGAACG [U8C G12A C29G U47C] | ≤ 0.5

Variant | yeast fitness
GUUCCGUCGGCGUAAUGGUAACGCGUCUCCCUCCUAAGGAGAAGAUUGCGGAUUCGAGUCCCGUACGGAACG [U8C C46U G52A] | ≤ 0.5
GUUCCGUCGCCGUAAUGGUAACGCGUCUCCCUCCUAAGGAGAAGAUUGCGGGUUCGAGUCCCGUAUGGAACG [U8C G10C C46U C66U] | ≤ 0.5
GUUCCGUCGGCGUAAUGGUAACGCGUCUCCCUCCUAAGGAGAAGACUGCGGGUUCGAGUCCCGUAUGGAACG [U8C C66U] | 0.892
GUUCCGUCGGCGUAAUGGUAACGCGUCUCCCUCCUAAGGAGAAGACUGCGGGUUCGAGUCCCGUAGGGAACG [U8C C66G] | 0.75
GUUCCGUCGGCGUAAUGGUAACGCGUCUCCCUCCUAAGGAGAAGACUGCGGGUUCGAGUCCCGUAAGGAACG [U8C C66A] | 0.687
GUUCCGUCCGCGUAAUGGUAACGCGUCUCCCUCCUAAGGAGAAGACUGUGGGUUCGAGUCCCGUACGUAACG [U8C G9C C49U G68U] | ≤ 0.5
GUUCCGUCGGCAUAAUGGUAACGCGUCUCCCUCCUAAGGAGAAGACUGCGGGUUCGAGUCCCGUACGGAACG [U8C G12A] | 0.714
GUUCCGUCGGCGUAAUGGUAACGCGUCUCCCUCCUAAGGAGAAGACUGCGGGUUCGAGUCACGUUCGGAACG [U8C C61A A65U] | ≤ 0.5
GUUCCGUCGGCGUAAUGGUAACGCGUCUCCCUCGUAAGGAGAAGACUGCGGGUUCGAGUCCCGUACGGAACG [U8C C34G] | 0.574
GUUCCGUCGGCAUAAUGGUAACGCGUCUUCCUCCGAAGGAGAAGACUGCGGGUUCGAGUCCUGUACGGAACG [U8C G12A C29U U35G C62U] | ≤ 0.5
GUUCCGUCGGCGUAAUGGUAACGCGUCUCCCUCGUAAGGAGAAGACUGCGGGUUCGACUCCUGUACGGAACG [U8C C34G G58C C62U] | ≤ 0.5
GUUCCGUCGGCGUAAUGGUAACGCGUCUCCCUCCUAAGGAGAAGAUUGGGGGUUCGAGUCCCGUACGGAACG [U8C C46U C49G] | 0.701
GUUCCGUCGGCGUAAUGGUAACGCGUCUCCCUUCUCAGGAGAGGACUGCGGGUUCGUGUCCCGUACGGAACG [U8C C33U A36C A43G A57U] | ≤ 0.5
GUUCCGUCGGCGUAAUGGUAACGCGUCUCCCUCCUAAGGAGAAGAUUGCGGGUUCGAGUCCCGUACGGAACG [U8C C46U] | 1.03
GUUCCGUCGGCGUAAUGGUAACGCGUCUCCCUCCUAAGGAGAAGAAUGCGGGUUCGAGUCCCGUACGGAACG [U8C C46A] | 1.01
GUUCCGUCGGCGUAAUGGUAACGCGUCUCCCUCCUAAGGAGAAGACUGCGGGUUUGAGUCCCAUACGGAACG [U8C C55U G63A] | 0.552
GUUCCGUCGACGUAAUGGUAACGCGUCUCCCUCCUAAGGGGAAGACUGCGGGUUCGAGUCCCGUACGGAACG [U8C G10A A40G] | 0.551
GUUCCGUCGGCGUAAUGGUAACGCGUCUCCCUCCUAAGGAGAAGACUGGGGGUUCGGGUCCCGUACGGAACG [U8C C49G A57G] | 0.531
GUUCCGUCGGCGUAAUGGUAACGCGUCUCCCUCCUAAGGAGAAGACUGCGGGUUCGAGUACCGUACGGAACG [U8C C60A] | 0.737
